For data set [1], the system named is B16-F10. Description: Antiproliferative activity against mouse B16F10 cells after 72 hrs by MTT assay. In kind it is functional, cell-based. To be noted: B16-F10, 72 h. Summed up:
(§1)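 MTT assay on B16F10 mouse skin melanoma, MCF-7 human breast cancer and Helf human embryonic lung fibroblast cells. Doxorubicin served as reference. Values are mean ± SD of three independent experiments.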
(Tetrazolium dyes change colour on reduction, which living cells bring about.)

Data set [2] in a line: Drug uptake in mouse B16F10 cells after 15 mins by fluorescence microscopic method. In kind it is ADME, cell-based. To be noted: b16-f10, 0.25 h. A digest of the protocol:
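Live B16F10 cells incubated with the coumarin-labelled probe (10 μM among several concentrations) over a time course. Intracellular fluorescence imaged by fluorescence microscopy. Probe excitation/emission maxima 415/475 nm.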

The subject of data set [3] is B16-F10. Description: Induction of apoptosis in mouse B16F10 cells assessed as increase in cytochrome-c protein expression at 1.5 to 6 uM after 48 hrs by Western blot analysis. The class given is functional, cell-based. Summed up:
(§2)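 B16F10 cells treated with parent acid (0, 7.5, 15, 30 μM) or probe (0, 1.5, 3.0, 6.0 μM). Bax, Bcl-2, cytochrome c, caspase 3 and caspase 9 detected by Western blot with GAPDH loading control. Band density normalized to GAPDH as relative expression. Values are mean ± SD of three independent experiments; P values for control vs treated.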
(A western blot detects proteins with antibodies after separation by electrophoresis.)

The subject of data set [4] is B16-F10. Description: Induction of apoptosis in mouse B16F10 cells assessed as increase in caspase-9 protein expression at 1.5 to 6 uM after 48 hrs by Western blot analysis. The class given is functional, cell-based. Summed up:
as §2

The subject of data set [5] is B16-F10. Description: Induction of apoptosis in mouse B16F10 cells assessed as increase in Bax protein expression at 1.5 to 6 uM after 48 hrs by Western blot analysis. The class given is functional, cell-based. Summed up:
as §2

A short description of data set [6]: Drug uptake in mouse B16F10 cell mitochondria at 4 uM after 1 hr by MitoTracker dye based confocal laser scanning microscopic method. The class given is ADME. To be noted: b16-f10, 1 h. Summed up: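 Live B16F10 cells incubated 1 h with the coumarin probe at 4 μM together with MitoTracker. Imaged by confocal laser scanning microscopy with probe excitation at 415 nm (green) and MitoTracker […] at 579 nm (red). Colocalization read from overlay of the two channels.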

Data set [7] can be described thus: Antiproliferative activity against HELF after 72 hrs by MTT assay. Details: species or system Homo sapiens. Summed up: as §1
The subject of data set [8] is B16-F10. Description: Induction of apoptosis in mouse B16F10 cells assessed as decrease in Bcl2 protein expression at 1.5 to 6 uM after 48 hrs by Western blot analysis. The class given is functional, cell-based. Summed up: as §2
Data set [9] concerns B16-F10. Description: Induction of mitochondrial membrane potential loss in mouse B16F10 cells at 1.5 to 6 uM after 48 hrs by JC-1 dye based flow cytometry. The class given is functional, cell-based. A digest of the protocol:
(§3)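 B16F10 cells incubated 48 h with parent acid (0, 7.5, 15, 30 μM) or probe (0, 1.5, 3.0, 6.0 μM), then stained with JC-1. Percentage of cells with collapsed mitochondrial membrane potential determined by flow cytometry.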

Data set [10] is described as follows: Drug uptake in mouse B16F10 cell nucleus at 4 uM after 1 hr by DAPI staining based confocal laser scanning microscopic method. The class given is ADME, subcellular. The following applies: b16-f10, 1 h.
A short description of data set [11]: Drug uptake in mouse B16F10 cells at 10 uM up to 240 mins mins by flow cytometry. The class given is ADME, cell-based. The following applies: b16-f10, 4 h. Summed up:
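Live B16F10 cells incubated with 10 μM coumarin probe over a time course (0–120 min and beyond). Intracellular fluorescence intensity quantified by flow cytometry.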
In general terms: A flow cytometer gives signals particle by particle.

For data set [12], the system named is B16-F10. Description: Induction of apoptosis in mouse B16F10 cells assessed as increase in caspase-3 protein expression at 1.5 to 6 uM after 48 hrs by Western blot analysis. In kind it is functional, cell-based. A digest of the protocol:
as §2

Data set [13] can be described thus: Drug uptake in mouse B16F10 cell lysosomes at 4 uM after 1 hr by LysoTracker staining based confocal laser scanning microscopic method. In kind it is ADME, subcellular, Lysosome. The following applies: b16-f10, 1 h. Summed up:
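Live B16F10 cells co-stained with the coumarin probe at 4 μM and LysoTracker Red, with DAPI nuclear counterstain. Imaged by confocal microscopy, probe visualized as green and lysosomes as red.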

The next data set has as its system MCF7. Description: Antiproliferative activity against human MCF7 cells after 72 hrs by MTT assay. The class given is functional, cell-based. The following applies: MCF7, 72 h. A digest of the protocol: as §1
Data set [14] in a line: Drug uptake in mouse B16F10 cells up to 50 uM after 1 hr by fluorescence microscopic method. The following applies: b16-f10, 1 h. The class given is ADME, cell-based. A digest of the protocol: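 Live B16F10 cells stained 1 h with the unconjugated coumarin dye at up to 50 μM as control. Intracellular fluorescence examined by microscopy.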
The test system of data set [15] is B16-F10. Description: Induction of mitochondrial membrane potential loss in mouse B16F10 cells at 7.5 uM after 48 hrs by JC-1 dye based flow cytometry (reference value: 1.79%). In kind it is functional. Summed up: as §3
Data set [16] has as its system B16-F10. Description: Induction of apoptosis in mouse B16F10 cells assessed as increase in caspase-9 protein expression at 7.5 to 30 uM after 48 hrs by Western blot analysis. In kind it is functional, cell-based. Summed up: as §2
Data set [17] relates to B16-F10. Description: Induction of apoptosis in mouse B16F10 cells assessed as increase in Bax protein expression at 7.5 to 30 uM after 48 hrs by Western blot analysis. In kind it is functional, cell-based. Summed up: as §2
For data set [18], the system named is B16-F10. Description: Induction of apoptosis in mouse B16F10 cells assessed as increase in caspase-3 protein expression at 7.5 to 30 uM after 48 hrs by Western blot analysis. In kind it is functional, cell-based. Summed up: as §2
For data set [19], the system named is B16-F10. Description: Induction of apoptosis in mouse B16F10 cells assessed as decrease in Bcl2 protein expression at 7.5 to 30 uM after 48 hrs by Western blot analysis. In kind it is functional, cell-based. Summed up: as §2
The test system of data set [20] is B16-F10. Description: Induction of mitochondrial membrane potential loss in mouse B16F10 cells at 15 uM after 48 hrs by JC-1 dye based flow cytometry (reference value: 1.79%). In kind it is functional. Summed up: as §3
Data set [21] relates to B16-F10. Description: Induction of apoptosis in mouse B16F10 cells assessed as increase in cytochrome-c protein expression at 7.5 to 30 uM after 48 hrs by Western blot analysis. The class given is functional, cell-based. Summed up:
as §2

The test system of data set [22] is B16-F10. Description: Induction of mitochondrial membrane potential loss in mouse B16F10 cells at 30 uM after 48 hrs by JC-1 dye based flow cytometry (reference value: 1.79%). In kind it is functional. A digest of the protocol:
as §3

Consider 13 molecules from ChEMBL document CHEMBL4266010, “Synthesis, Biological Evaluation of Fluorescent 23-Hydroxybetulinic Acid Probes, and Their Cellular Localization Studies” (ACS Med Chem Lett, 2018).

Activity calls are given as the source filed them. The rule behind the calls is not given here. Bounds are passed on as bounds.

By IC50 is commonly meant the concentration that gives 50% inhibition. For the molecule `C=C(C)[C@@H]1CC[C@]2(C(=O)O)CC[C@]3(C)[C@H](CC[C@@H]4[C@@]5(C)CC[C@H](O)[C@@](C)(COC(=O)CCC(=O)NCCNC(=O)c6cc7ccc(N(CC)CC)cc7oc6=O)[C@@H]5CC[C@]43C)[C@@H]12`, the results for the IC50 (with B16-F10 [1]; in [7]; in the data set on MCF7) were 4.07 µM, 11.7 µM and 6.26 µM, respectively. The Drug uptake result is listed as “Dose-dependent effect” in data set [2]; “Active” in data set [6]; “Not Active” in data set [10]; “Active” in data set [11]; “Not Active” in data set [13]. Moreover, the result in the data set with B16-F10 [3], in the data set on B16-F10 [4], with B16-F10 [5], in the data set with B16-F10 [8], in the data set with B16-F10 [9] and in the data set on B16-F10 [12] was Active.

For `C=C(C)[C@@H]1CC[C@]2(C(=O)O)CC[C@]3(C)[C@H](CC[C@@H]4[C@@]5(C)CC[C@H](O)[C@@](C)(COC(=O)COCCOCCNC(=O)c6cc7ccc(N(CC)CC)cc7oc6=O)[C@@H]5CC[C@]43C)[C@@H]12`, the IC50 with B16-F10 [1] was found to be 5.25 µM; in data set [7], 10.8 µM; in the data set on MCF7 it was 8.16 µM.

For the molecule `C=C(C)[C@@H]1CC[C@]2(C(=O)O)CC[C@]3(C)[C@H](CC[C@@H]4[C@@]5(C)CC[C@H](O)[C@@](C)(COC(=O)CCC(=O)NCCCCNC(=O)c6cc7ccc(N(CC)CC)cc7oc6=O)[C@@H]5CC[C@]43C)[C@@H]12`, the results for the IC50 (in the data set with B16-F10 [1]; in [7]; in the data set on MCF7) were 7.77 µM, 17.6 µM and 9.7 µM, respectively.

As to `C=C(C)[C@@H]1CC[C@]2(C(=O)O)CC[C@]3(C)[C@H](CC[C@@H]4[C@@]5(C)CC[C@H](O)[C@@](C)(COC(=O)CCCCCNC(=O)c6cc7ccc(N(CC)CC)cc7oc6=O)[C@@H]5CC[C@]43C)[C@@H]12`, the IC50 in the data set on B16-F10 [1] came to 12.3 µM; in [7], 79.7 µM; in the data set with MCF7, 37.8 µM.

Take `C=C(C)[C@@H]1CC[C@]2(C(=O)O)CC[C@]3(C)[C@H](CC[C@@H]4[C@@]5(C)CC[C@H](O)[C@@](C)(COC(=O)CCC(=O)OCCNC(=O)c6cc7ccc(N(CC)CC)cc7oc6=O)[C@@H]5CC[C@]43C)[C@@H]12`: the IC50 in the data set on B16-F10 [1] turned out to be 10.5 µM; in [7], 25.1 µM; in the data set with MCF7 it was 18.1 µM.

With `C=C(C)[C@@H]1CC[C@]2(C(=O)O)CC[C@]3(C)[C@H](CC[C@@H]4[C@@]5(C)CC[C@H](O)[C@@](C)(COC(=O)CCC(=O)OCCOC(=O)c6cc7ccc(N(CC)CC)cc7oc6=O)[C@@H]5CC[C@]43C)[C@@H]12`, the IC50 in the data set with B16-F10 [1] came to 11.8 µM; in [7], 23.8 µM; in the data set on MCF7 it was 19.7 µM.

Regarding `C=C(C)[C@@H]1CC[C@]2(C(=O)O)CC[C@]3(C)[C@H](CC[C@@H]4[C@@]5(C)CC[C@H](O)[C@@](C)(COC(=O)CCCNC(=O)c6cc7ccc(N(CC)CC)cc7oc6=O)[C@@H]5CC[C@]43C)[C@@H]12`, the IC50 with B16-F10 [1] turned out to be 11.3 µM; in [7], 27.8 µM; in the data set on MCF7, 18.1 µM.

With `COc1cccc2c1C(=O)c1c(O)c3c(c(O)c1C2=O)C[C@@](O)(C(=O)CO)C[C@@H]3O[C@H]1C[C@H](N)[C@H](O)[C@H](C)O1` [DOXORUBICIN], the IC50 in the data set on B16-F10 [1] was 0.19 µM; in data set [7], 0.21 µM; with MCF7 it was 0.15 µM.

Consider `C=C(C)[C@@H]1CC[C@]2(C(=O)O)CC[C@]3(C)[C@H](CC[C@@H]4[C@@]5(C)CC[C@H](O)[C@@](C)(COC(=O)CCC(=O)OCCOCCOC(=O)c6cc7ccc(N(CC)CC)cc7oc6=O)[C@@H]5CC[C@]43C)[C@@H]12`, for which the results for the IC50 (with B16-F10 [1]; in data set [7]; in the data set on MCF7) were 35.5 µM, 21.4 µM and 30.5 µM, respectively.

Turning to `C=C(C)[C@@H]1CC[C@]2(C(=O)O)CC[C@]3(C)[C@H](CC[C@@H]4[C@@]5(C)CC[C@H](O)[C@@](C)(COC(=O)CCC(=O)OCCOCCOCCOC(=O)c6cc7ccc(N(CC)CC)cc7oc6=O)[C@@H]5CC[C@]43C)[C@@H]12`, the IC50 in the data set on B16-F10 [1] was 30 µM; in [7] it was 19.4 µM; in the data set with MCF7 it was 24.2 µM.

Consider `C=C(C)[C@@H]1CC[C@]2(C(=O)O)CC[C@]3(C)[C@H](CC[C@@H]4[C@@]5(C)CC[C@H](O)[C@@](C)(COC(=O)CCC(=O)NCCOC(=O)c6cc7ccc(N(CC)CC)cc7oc6=O)[C@@H]5CC[C@]43C)[C@@H]12`, for which the IC50 in the data set on B16-F10 [1] stood at 11.5 µM; in data set [7] it was 24 µM; in the data set on MCF7, 19.9 µM.

`CCN(CC)c1ccc2cc(C(=O)NCCNC(=O)CCC(=O)O)c(=O)oc2c1` came in with an IC50 in the data set with B16-F10 [1] of more than 100 µM. Besides, the Drug uptake result in [14] is “Not Active”.

`C=C(C)[C@@H]1CC[C@]2(C(=O)O)CC[C@]3(C)[C@H](CC[C@@H]4[C@@]5(C)CC[C@H](O)[C@@](C)(CO)[C@@H]5CC[C@]43C)[C@@H]12`: the results for the IC50 (in the data set on B16-F10 [1]; in data set [7]; with MCF7) were 24.5 µM, 31.5 µM and 20.8 µM, respectively. The Activity with B16-F10 [15] is given as 10.57%; in the data set with B16-F10 [20], 22.85%; in the data set with B16-F10 [22], 42.87%. Moreover, the outcome in the data set with B16-F10 [16], in the data set on B16-F10 [17], in the data set with B16-F10 [18], in the data set on B16-F10 [19] and in the data set on B16-F10 [21] was Active.
